The values that follow come from ChEMBL document CHEMBL1799934, “Irreversible Nek2 kinase inhibitors with cellular activity” (J Med Chem, 2011).

The structures appear in SMILES notation. Where a chain is given by its changes, count along the chain named. Activity calls are given as the source filed them. The calls are words filed in the database; no cut-off is given here. Bounds are passed on as bounds.

In assay [1] the target is T1, Serine/threonine-protein kinase Nek2 (Homo sapiens, UniProt P51955).
T1 sequence (P51955 whole entry): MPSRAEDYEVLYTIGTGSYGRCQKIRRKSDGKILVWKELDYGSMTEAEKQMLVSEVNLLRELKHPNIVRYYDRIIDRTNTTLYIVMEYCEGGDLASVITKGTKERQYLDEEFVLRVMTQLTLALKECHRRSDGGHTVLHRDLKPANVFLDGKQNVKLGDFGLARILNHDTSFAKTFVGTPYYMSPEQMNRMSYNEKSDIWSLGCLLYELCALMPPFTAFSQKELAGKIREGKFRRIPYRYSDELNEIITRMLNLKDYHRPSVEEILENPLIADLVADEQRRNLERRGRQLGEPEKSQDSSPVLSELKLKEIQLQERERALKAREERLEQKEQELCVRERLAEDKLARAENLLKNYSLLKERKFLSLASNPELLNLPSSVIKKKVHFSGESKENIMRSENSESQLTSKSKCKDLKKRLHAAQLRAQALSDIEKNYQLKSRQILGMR
The assay is described as follows: Inhibition of human Nek2 in using [gamma-32P] ATP.

Assay [2] addresses Cyclin-dependent kinase 1/cyclin B1 (Homo sapiens, UniProt P06493). Nature of the assay: Inhibition of human Cdk1/cyclinB using histone H1 as a substrate and [gamma-32P]ATP. The assay is classed as protein-complex assay.
The test system of assay [3] is A549. Nature of the assay: Antimitotic activity in monastrol-arrested human A549 cells assessed as cells that exit mitosis arrest at 5 uM after 45 mins by immunofluorescence microscopic analysis. The format is functional.
The species named for the next assay is Homo sapiens. The assay is described as follows: Ratio of IC50 for human Nek2 to IC50 for human Cdk1/cyclinB. Summed up: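 Nek2 (WT kinase domain, 15 nM) pre-incubated with inhibitor for 30 min at room temperature in HEPES pH 7.5, MgCl2, EDTA, BSA with 100 μM ATP and 3% DMSO. β-casein and [γ-32P]ATP were then added for a 30-min reaction. Cdk1/cyclin B (2 nM) was run the same way but with 38 μM ATP and histone H1 as substrate. Phosphorylation was read from nitrocellulose spots. IC50s are means of three determinations.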

The target of assay [4] is T2, Serine/threonine-protein kinase Nek2 (Homo sapiens) (UniProt P51955).
T2 sequence (whole entry): T1 sequence (P51955 whole entry)
Nature of the assay: Inhibition of human Nek2 at 5 uM using [gamma-32P] ATP.

Assay [5] concerns the target Serine/threonine-protein kinase Nek2 (Homo sapiens, UniProt P51955, C22V). The assay is described as follows: Inhibition of human Nek2 C22V mutant using [gamma-32P] ATP.
Assay [6] addresses T2, Serine/threonine-protein kinase Nek2 (Homo sapiens). Nature of the assay: Induction of alkylation at Cys22 position of wild type human Nek2 kinase domain amino acid 1-271 at 500 nM by electrospray mass spectrometric analysis. The essentials:
(§1)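 WT or C22V Nek2 kinase domain (50 nM) incubated with 500 nM inhibitor in PBS pH 7.4, 5% DMSO, 5 h at room temperature. Acidified to pH 3 with HCl, then LC-MS on a C18 protein column with acetonitrile/formic acid gradient and ESI detection. Spectra deconvoluted to single masses of protein and adducts.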

Assay [7] has as its system T3, Serine/threonine-protein kinase Nek2 (Homo sapiens), P51955 [C22V].
T3 sequence (whole entry): T1 sequence (P51955 whole entry) with C22V
Nature of the assay: Induction of alkylation at Cys22 position of human Nek2 C22V mutant kinase domain amino acid 1-271 at 500 nM by electrospray mass spectrometric analysis. The essentials:
as §1

For assay [8], the system named is A549. The assay is described as follows: Induction of deffect in bipolar spindle assembly in human A549 cells at 5 uM after 30 mins in presence of Cdk1 inhibitor 19. The assay is classed as functional, cell-based. The essentials: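 A549 cells on poly-lysine coverslips grown 24 h, held in late G2 with 5 μM 19 for 20 h, then given 5 μM test compound plus 5 μM 19 for 30 min. Washed twice into compound-free media, then 10 μM MG132 for 1 h. Fixed and immunostained for spindles and chromosomes. Bipolar spindles quantified in >160 cells/condition, mean ± SD of 3 experiments.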

For assay [9], the system named is A549. Nature of the assay: Effect on chromosome congression in human A549 cells at 5 uM after 30 mins in presence of Cdk1 inhibitor 19. The assay is classed as functional, cell-based.
Assay [10] concerns A549. Nature of the assay: Reduction in total number of mitotic cells in human A549 cells at 5 uM after 30 mins in presence of Cdk1 inhibitor 19. The assay is classed as functional, cell-based.

Cyclin-dependent kinase 1/cyclin B1, sequence (P06493 whole entry): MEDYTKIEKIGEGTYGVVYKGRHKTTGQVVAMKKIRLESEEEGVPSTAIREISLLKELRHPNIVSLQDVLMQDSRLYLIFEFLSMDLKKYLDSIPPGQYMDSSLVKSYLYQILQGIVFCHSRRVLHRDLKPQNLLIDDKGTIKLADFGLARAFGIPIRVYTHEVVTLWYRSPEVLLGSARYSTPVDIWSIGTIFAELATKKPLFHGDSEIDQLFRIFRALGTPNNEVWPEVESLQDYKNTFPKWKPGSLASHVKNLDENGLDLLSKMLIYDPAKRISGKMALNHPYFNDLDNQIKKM
Cyclin-dependent kinase 1/cyclin B1, sequence (P14635 whole entry, further chain): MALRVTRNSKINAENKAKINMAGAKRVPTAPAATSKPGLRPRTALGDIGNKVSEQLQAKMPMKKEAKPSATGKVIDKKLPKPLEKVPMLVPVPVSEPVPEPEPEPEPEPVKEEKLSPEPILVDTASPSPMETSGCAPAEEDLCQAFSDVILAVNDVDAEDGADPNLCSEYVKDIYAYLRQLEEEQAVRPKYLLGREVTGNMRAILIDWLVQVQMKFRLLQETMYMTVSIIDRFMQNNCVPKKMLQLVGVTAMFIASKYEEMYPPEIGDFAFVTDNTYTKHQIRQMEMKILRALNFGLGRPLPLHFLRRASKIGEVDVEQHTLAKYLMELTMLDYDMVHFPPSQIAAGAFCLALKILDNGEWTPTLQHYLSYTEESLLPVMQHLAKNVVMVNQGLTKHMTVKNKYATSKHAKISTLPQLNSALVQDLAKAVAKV
Serine/threonine-protein kinase Nek2 (Homo sapiens, UniProt P51955, C22V), sequence (P51955 whole entry C22V, the tested form may be a part): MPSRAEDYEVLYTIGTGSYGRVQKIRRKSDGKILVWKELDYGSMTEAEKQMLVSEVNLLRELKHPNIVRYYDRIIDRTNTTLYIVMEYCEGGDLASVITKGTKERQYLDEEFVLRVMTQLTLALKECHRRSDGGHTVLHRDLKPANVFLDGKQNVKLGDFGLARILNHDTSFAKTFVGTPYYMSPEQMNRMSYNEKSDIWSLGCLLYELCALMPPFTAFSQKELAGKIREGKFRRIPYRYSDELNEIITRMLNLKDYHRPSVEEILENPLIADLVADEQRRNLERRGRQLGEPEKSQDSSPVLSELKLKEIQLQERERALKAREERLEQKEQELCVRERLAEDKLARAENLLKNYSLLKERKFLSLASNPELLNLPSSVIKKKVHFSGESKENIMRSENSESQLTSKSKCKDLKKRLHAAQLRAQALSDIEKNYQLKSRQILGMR

The term IC50 denotes the concentration needed to halve the response being measured. `CCc1nc(C)c(/C=C2\C(=O)Nc3ccc(C(C)=O)cc32)[nH]1`: the IC50 is above 20000 nM in assay [1] and 3600 nM in [2]. For the same compound, the Activity with A549 [3] came out at 27%.
`C#CC(=O)Nc1ccc2c(c1)/C(=C/c1[nH]cnc1C)C(=O)N2`: the IC50 in [1] is 390 nM; in [2], below 1 nM. Further, in the assay filed under Homo sapiens, the Ratio IC50 was determined as 400. Also, the Activity in the assay on A549 [3] came out at 99%.
Take `C#CC(=O)Nc1ccc2c(c1)/C(=C/c1[nH]c(CC)nc1C)C(=O)N2C`: the IC50 in assay [1] and in assay [2] was above 20000 nM in each case. The Activity in the assay on A549 [3] amounted to 0%.
`CCc1nc(C)c(/C=C2\C(=O)Nc3ccc(C(=O)CCl)cc32)[nH]1`: the IC50 in assay [1] was 130 nM; in assay [2] it was 2500 nM. The Activity in the assay on A549 [3] is 50%.
A word on the inhibition: it is the drop in the measured response relative to a control, in per cent. On to `C#CC(=O)Nc1ccc2c(c1)/C(=C/c1ccc[nH]1)C(=O)N2`, for which the inhibition in assay [4] turned out to be 80%. The IC50 came to 920 nM in assay [1], 20000 nM in assay [5] and 90 nM in assay [2]. The outcome in assay [6] was Active. In assay [7], the outcome was inactive. The Activity in the assay with A549 [3] was determined as 78%.
In assay [4], `O=C1Nc2ccc(C(=O)CCl)cc2/C1=C/c1ccc[nH]1` yielded an inhibition of 80%. For the same compound, the values for the IC50 in assay [1], in [5] and in assay [2] were below 6 nM, 14000 nM and 10 nM, respectively. Moreover, in [6], the outcome was Active. Besides, the outcome in assay [7] was inactive. Moreover, the Activity in the assay on A549 [3] turned out to be 98%.
With `C#CC(=O)Nc1ccc2c(c1)/C(=C/c1cnc[nH]1)C(=O)N2`, the half-maximal inhibitory concentration (IC50) in assay [1] is 620 nM; in assay [2], below 1 nM. Further, in the assay with A549 [3], the Activity was determined as 80%.
For the compound `O=C1Nc2ccc(C(=O)CCl)cc2/C1=C/c1cnc[nH]1`, the IC50 in assay [1] was 60 nM; in [2], below 1 nM. Further, the Activity in the assay on A549 [3] is 92%.
`C=CC(=O)Nc1ccc2c(c1)/C(=C/c1ccc[nH]1)C(=O)N2`: the inhibition result in assay [4] was “inactive”.
`Cc1nc[nH]c1/C=C1\C(=O)Nc2ccc(C(=O)CCl)cc21`: the figures for the IC50 in assay [1] and in assay [2] were 20 nM and below 1 nM, respectively. Also, the Activity in the assay on A549 [3] was 100%.
The compound `CC#CC(=O)Nc1ccc2c(c1)/C(=C/c1[nH]c(CC)nc1C)C(=O)N2` yielded an IC50 in assay [2] above 20000 nM. The Activity in the assay on A549 [3] is on record as 33%.
`C#CC(=O)Nc1ccc2c(c1)/C(=C/c1[nH]c(CC)nc1C)C(=O)N2` came in with an IC50 in [2] above 20000 nM. Further, the result in the assay on A549 [8], with A549 [9] and in the assay on A549 [10] was inactive.
Regarding `CCc1nc(C)c(/C=C2\C(=O)N(C)c3ccc(C(=O)CCl)cc32)[nH]1.Cl`, the Activity in the assay with A549 [3] is on record as 0.9%.
